Laboratory results published in ChEMBL document CHEMBL3351818, “Synthesis and biological evaluation of novel 3,4-diaryl-1,2,5-selenadiazol analogues of combretastatin A-4” (Eur J Med Chem, 2014).
Active and inactive are the calls of the source. No cut-off for these calls is given here.

Columns and labels:
HT-1080 [1] = experiment: Disruption of microtubule network in human HT1080 cells assessed as cell rounding at 2 times IC50 after 12 hrs by immunofluorescence staining method; format: cell-based
Procedure, shortened: (§1)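 HT-1080 cells seeded at 1 × 10⁴/well, grown 24 h, then given vehicle or agent for 12 h. Fixed in 4% formaldehyde/PBS 30 min at −20 °C, permeabilised with 0.1% Triton X-100 5 min, and blocked with 5% BSA. Anti-α-tubulin (1:100) applied overnight at 4 °C, then FITC anti-mouse secondary (1:1000) 3 h at 37 °C, with DAPI counterstain.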

Tubulin (Homo sapiens) [2] = target: T1, Tubulin (Homo sapiens) (UniProt P68371+Q9H4B7+P0DPH7+P68366+Q13509+Q71U36+P04350+Q3ZCM7+P07437+P68363+Q9BQE3+Q6PEY2+Q13885+Q9BVA1+Q9BUF5); experiment: Inhibition of tubulin (unknown origin) polymerization measured for 90 mins by fluorescence assay; format: protein-complex assay
[3] = Antiproliferative activity against human HT1080 cells after 72 hrs by MTT assay; format: functional, cell-based; settings: HT-1080, 72 h
Procedure, shortened: (§2)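 Cells were seeded at 1–3 × 10⁴/well, depending on growth rate, and grown 24 h. Triplicate wells were then exposed to agents for 72 h at 37 °C in 5% CO₂. IC50 is the concentration giving 50% absorbance reduction versus vehicle, averaged from ≥3 independent experiments. SGC-7901 and HT-1080 were cultured in RPMI-1640 with 10% FBS.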

KB = experiment: Antiproliferative activity against human KB cells after 72 hrs by MTT assay; format: functional, cell-based; procedure, shortened: as §2
[4] = Cell cycle arrest in human HT1080 cells assessed as accumulation at sub-G1 phase at 25 nM after 24 hrs using propidium iodide staining by FACScan flow cytometry; format: functional, cell-based; settings: HT-1080
Procedure, shortened: (§3)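 HT-1080 cells (8 × 10⁴) exposed 24 h to test agent or 0.05% DMSO vehicle. Harvested by centrifugation, PBS-washed, fixed in ice-cold 70% ethanol, then RNase-treated 30 min at 37 °C. Propidium iodide 50 µg/mL applied 30 min at 4 °C in the dark before FACScan flow cytometry. Repeated at least three times.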

[5] = Cell cycle arrest in human HT1080 cells assessed as accumulation at G2/M phase at 150 nM after 24 hrs using propidium iodide staining by FACScan flow cytometry (reference value: 29.27 %); format: functional, cell-based; settings: HT-1080; procedure, shortened: as §3
[6] = Cell cycle arrest in human HT1080 cells assessed as accumulation at G0/G1 phase at 100 nM after 24 hrs using propidium iodide staining by FACScan flow cytometry (Rvb =52.17 %); format: functional, cell-based; settings: HT-1080; procedure, shortened: as §3
[7] = Cell cycle arrest in human HT1080 cells assessed as accumulation at G0/G1 phase at 75 nM after 24 hrs using propidium iodide staining by FACScan flow cytometry (Rvb =52.17 %); format: functional, cell-based; settings: HT-1080; procedure, shortened: as §3
Tubulin (Homo sapiens) [8] = target: T1, Tubulin (Homo sapiens); experiment: Inhibition of tubulin (unknown origin) polymerization at 4 uM measured for 90 mins by fluorescence assay; format: protein-complex assay
[9] = Cell cycle arrest in human HT1080 cells assessed as accumulation at G2/M phase at 75 nM after 24 hrs using propidium iodide staining by FACScan flow cytometry (reference value: 29.27 %); format: functional, cell-based; settings: HT-1080; procedure, shortened: as §3
[10] = Cell cycle arrest in human HT1080 cells assessed as accumulation at sub-G1 phase at 150 nM after 24 hrs using propidium iodide staining by FACScan flow cytometry; format: functional, cell-based; settings: HT-1080; procedure, shortened: as §3
[11] = Cell cycle arrest in human HT1080 cells assessed as accumulation at sub-G1 phase at 75 nM after 24 hrs using propidium iodide staining by FACScan flow cytometry; format: functional, cell-based; settings: HT-1080; procedure, shortened: as §3
[12] = Cell cycle arrest in human HT1080 cells assessed as accumulation at G0/G1 phase at 50 nM after 24 hrs using propidium iodide staining by FACScan flow cytometry (Rvb =52.17 %); format: functional, cell-based; settings: HT-1080; procedure, shortened: as §3
[13] = Cell cycle arrest in human HT1080 cells assessed as accumulation at G2/M phase at 50 nM after 24 hrs using propidium iodide staining by FACScan flow cytometry (reference value: 29.27 %); format: functional, cell-based; settings: HT-1080; procedure, shortened: as §3
[14] = Cell cycle arrest in human HT1080 cells assessed as accumulation at G2/M phase at 25 nM after 24 hrs using propidium iodide staining by FACScan flow cytometry (reference value: 29.27 %); format: functional, cell-based; settings: HT-1080; procedure, shortened: as §3
HT-1080 [15] = experiment: Disruption of microtubule network in human HT1080 cells assessed as loss of the radial distribution of structured microtubules at 2 times IC50 after 12 hrs by immunofluorescence staining method; format: cell-based; procedure, shortened: as §1
[16] = Cell cycle arrest in human HT1080 cells assessed as accumulation at G2/M phase after 24 hrs using propidium iodide staining by FACScan flow cytometry; format: functional, cell-based; settings: HT-1080; procedure, shortened: as §3
[17] = Cell cycle arrest in human HT1080 cells assessed as accumulation at S phase at 75 nM after 24 hrs using propidium iodide staining by FACScan flow cytometry (reference value: 18.56 %); format: functional, cell-based; settings: HT-1080; procedure, shortened: as §3
[18] = Cell cycle arrest in human HT1080 cells assessed as accumulation at G0/G1 phase at 150 nM after 24 hrs using propidium iodide staining by FACScan flow cytometry (Rvb =52.17 %); format: functional, cell-based; settings: HT-1080; procedure, shortened: as §3
[19] = Cell cycle arrest in human HT1080 cells assessed as accumulation at G0/G1 phase at 25 nM after 24 hrs using propidium iodide staining by FACScan flow cytometry (Rvb =52.17 %); format: functional, cell-based; settings: HT-1080; procedure, shortened: as §3
Tubulin (Homo sapiens) [20] = target: T1, Tubulin (Homo sapiens); experiment: Inhibition of tubulin (unknown origin) polymerization at 1 uM measured for 90 mins by fluorescence assay; format: protein-complex assay
[21] = Cell cycle arrest in human HT1080 cells assessed as accumulation at S phase at 150 nM after 24 hrs using propidium iodide staining by FACScan flow cytometry (reference value: 18.56 %); format: functional, cell-based; settings: HT-1080; procedure, shortened: as §3
[22] = Cell cycle arrest in human HT1080 cells assessed as accumulation at S phase at 100 nM after 24 hrs using propidium iodide staining by FACScan flow cytometry (reference value: 18.56 %); format: functional, cell-based; settings: HT-1080; procedure, shortened: as §3
Tubulin (Homo sapiens) [23] = target: T1, Tubulin (Homo sapiens); experiment: Inhibition of tubulin (unknown origin) polymerization at 8 uM measured for 90 mins by fluorescence assay; format: protein-complex assay
[24] = Antiproliferative activity against human SGC7901 cells after 72 hrs by MTT assay; format: functional, cell-based; settings: SGC-7901, 72 h; procedure, shortened: as §2
[25] = Cell cycle arrest in human HT1080 cells assessed as accumulation at S phase at 50 nM after 24 hrs using propidium iodide staining by FACScan flow cytometry (reference value: 18.56 %); format: functional, cell-based; settings: HT-1080; procedure, shortened: as §3
[26] = Cell cycle arrest in human HT1080 cells assessed as accumulation at S phase at 25 nM after 24 hrs using propidium iodide staining by FACScan flow cytometry (reference value: 18.56 %); format: functional, cell-based; settings: HT-1080; procedure, shortened: as §3
[27] = Cell cycle arrest in human HT1080 cells assessed as accumulation at sub-G1 phase at 50 nM after 24 hrs using propidium iodide staining by FACScan flow cytometry; format: functional, cell-based; settings: HT-1080; procedure, shortened: as §3
[28] = Cell cycle arrest in human HT1080 cells assessed as accumulation at G2/M phase at 100 nM after 24 hrs using propidium iodide staining by FACScan flow cytometry (reference value: 29.27 %); format: functional, cell-based; settings: HT-1080; procedure, shortened: as §3
Tubulin (Homo sapiens) [29] = target: T1, Tubulin (Homo sapiens); experiment: Inhibition of tubulin (unknown origin) polymerization at 2 uM measured for 90 mins by fluorescence assay; format: protein-complex assay
HT-1080 [30] = experiment: Disruption of microtubule network in human HT1080 cells assessed as cell detachment at 2 times IC50 after 12 hrs by immunofluorescence staining method; format: cell-based; procedure, shortened: as §1
[31] = Cell cycle arrest in human HT1080 cells assessed as accumulation at sub-G1 phase at 100 nM after 24 hrs using propidium iodide staining by FACScan flow cytometry; format: functional, cell-based; settings: HT-1080; procedure, shortened: as §3

COc1ccc(-c2n[se]nc2-c2cc(OC)c(OC)c(OC)c2)cc1O
Activity (HT-1080 [1]): Active
inhibition (Tubulin (Homo sapiens) [2]): Dose-dependent effect
IC50 [3]: 0.021 µM
IC50 (KB): 3.9 nM
Activity [4]: 15.7%
Activity [5]: 80.7%
Activity [6]: 5.46%
Activity [7]: 37.2%
inhibition (Tubulin (Homo sapiens) [8]): 65%
Activity [9]: 45.2%
Activity [10]: 10.9%
Activity [11]: 4.39%
Activity [12]: 49.1%
Activity [13]: 32.4%
Activity [14]: 71.9%
Activity (HT-1080 [15]): Active
Activity [16]: Dose-dependent effect
Activity [17]: 13.3%
Activity [18]: 2.61%
Activity [19]: 3.93%
inhibition (Tubulin (Homo sapiens) [20]): 20.4%
Activity [21]: 5.82%
Activity [22]: 4.07%
inhibition (Tubulin (Homo sapiens) [23]): 97.6%
IC50 [24]: 0.019 µM
Activity [25]: 16%
Activity [26]: 3.1%
Activity [27]: 2.47%
Activity [28]: 72.4%
inhibition (Tubulin (Homo sapiens) [29]): 48.8%
Activity (HT-1080 [30]): Active
Activity [31]: 18.1%

COc1ccc(-c2n[se]nc2-c2cc(OC)c(OC)c(OC)c2)cc1OCc1ccccc1
IC50 [3]: > 30 µM
IC50 (KB): > 30000 nM
IC50 [24]: > 30 µM

COc1ccc(-c2n[se]nc2-c2cc(OC)c(OC)c(OC)c2)cc1[N+](=O)[O-]
IC50 [3]: 24.8 µM
IC50 (KB): 10100 nM
IC50 [24]: > 30 µM

COc1ccc(-c2n[se]nc2-c2ccc3c(c2)OCO3)cc1
IC50 [3]: > 30 µM
IC50 (KB): 5210 nM
IC50 [24]: 8.28 µM

COc1ccc(-c2n[se]nc2-c2ccc3c(c2)OCO3)cc1[N+](=O)[O-]
IC50 [3]: > 30 µM
IC50 (KB): > 30000 nM
IC50 [24]: > 30 µM

c1ccc2cc(-c3n[se]nc3-c3ccc4c(c3)OCO4)ccc2c1
IC50 [3]: 23.3 µM
IC50 (KB): 10400 nM
IC50 [24]: 17.3 µM

COc1cc(-c2n[se]nc2-c2ccc(O)cc2)cc(OC)c1OC
IC50 [3]: 15 µM
IC50 (KB): 15800 nM
IC50 [24]: > 30 µM

CNc1cc(-c2n[se]nc2-c2cc(OC)c(OC)c(OC)c2)ccc1OC
IC50 [3]: 0.98 µM
IC50 (KB): 1520 nM
IC50 [24]: > 30 µM

CCOc1ccc(-c2n[se]nc2-c2cc(OC)c(OC)c(OC)c2)cc1Br
IC50 [3]: 3.46 µM
IC50 (KB): 930 nM
IC50 [24]: 12.8 µM

COc1ccc(-c2n[se]nc2-c2cc(OC)c(OC)c(OC)c2)cc1
IC50 [3]: 0.084 µM
IC50 (KB): 31 nM
IC50 [24]: 0.063 µM

COc1ccc(-c2n[se]nc2-c2ccc3c(c2)OCO3)cc1N
IC50 [3]: 13.5 µM
IC50 (KB): 1870 nM
IC50 [24]: > 30 µM

COc1ccc(-c2n[se]nc2-c2ccc3c(c2)OCO3)cc1O
IC50 [3]: 0.73 µM
IC50 (KB): 2380 nM
IC50 [24]: 3.68 µM

COc1ccc(/C=C\c2cc(OC)c(OC)c(OC)c2)cc1O [COMBRETASTATIN A4]
IC50 [3]: 0.0076 µM
IC50 (KB): 13 nM
IC50 [24]: 0.028 µM

COc1ccc(-c2n[se]nc2-c2cc(OC)c(OC)c(OC)c2)cc1Br
IC50 [3]: 2.59 µM
IC50 (KB): 3060 nM
IC50 [24]: > 30 µM

CCOc1ccc(-c2n[se]nc2-c2cc(OC)c(OC)c(OC)c2)cc1
IC50 [3]: 0.16 µM
IC50 (KB): 420 nM
IC50 [24]: 0.23 µM

CCOc1ccc(-c2n[se]nc2-c2cc(OC)c(OC)c(OC)c2)cc1N
IC50 [3]: 10.1 µM
IC50 (KB): 99 nM
IC50 [24]: 0.14 µM

COc1ccc(-c2n[se]nc2-c2cc(OC)c(OC)c(OC)c2)cc1N
IC50 [3]: 0.026 µM
IC50 (KB): 11 nM
IC50 [24]: 0.021 µM

COc1cc(-c2n[se]nc2-c2ccc3ccccc3c2)cc(OC)c1OC
IC50 [3]: 1.11 µM
IC50 (KB): 770 nM
IC50 [24]: 2.35 µM

COc1cc(-c2n[se]nc2-c2cccc(O)c2)cc(OC)c1OC
IC50 [3]: 5.98 µM
IC50 (KB): > 30000 nM
IC50 [24]: > 30 µM

COc1cc(-c2n[se]nc2-c2cccc(OCc3ccccc3)c2)cc(OC)c1OC
IC50 [3]: > 30 µM
IC50 (KB): 10700 nM
IC50 [24]: > 30 µM

COc1cc(-c2n[se]nc2-c2ccc(Br)cc2)cc(OC)c1OC
IC50 [3]: 7.4 µM
IC50 (KB): 7860 nM
IC50 [24]: 10.9 µM

COc1cc(-c2n[se]nc2-c2ccc(O)c(Br)c2)cc(OC)c1OC
IC50 [3]: 16.4 µM
IC50 (KB): 4800 nM
IC50 [24]: > 30 µM
